Rows were chosen to be rich in hits. Some 2.4% of all compounds tested hit in one or more screens of this group.
aDG glyco up – activators of alpha-DG glycosylation, primary screen, uHTS, Pro5-aDG cells, AlphaScreen; alpha-DG glycosylation AlphaScreen (IIH6); 0% Pro5, 100% B10-LARGE cell signal; hit rate 0.22% among 360,000; activation, % at 10 µM;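 active means activation of at least 8% versus controls, or a plate z-score of at least 8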;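 further: Pro5 are CHO cells carrying HIG-tagged alpha-DG that lacks glycosylation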
NTR1 agonist – agonists of human NTR1, primary screen, imaging, U2OS cells, beta-arrestin-GFP, high content; Neurotensin receptor type 1 (Homo sapiens), P30989; NTR1-U2OS beta-arrestin-GFP spot imaging, agonist mode; activation, % at 20 µM; hit rate 0.17% among 330,000;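 active means activation at or above 40% of the spot to cytoplasm intensity ratio, with at least 20 cells analyzed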;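 further: 0% = DMSO without peptide and 100% = 100 nM NTR1 peptide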
Target sequence (P30989 whole entry, looked up): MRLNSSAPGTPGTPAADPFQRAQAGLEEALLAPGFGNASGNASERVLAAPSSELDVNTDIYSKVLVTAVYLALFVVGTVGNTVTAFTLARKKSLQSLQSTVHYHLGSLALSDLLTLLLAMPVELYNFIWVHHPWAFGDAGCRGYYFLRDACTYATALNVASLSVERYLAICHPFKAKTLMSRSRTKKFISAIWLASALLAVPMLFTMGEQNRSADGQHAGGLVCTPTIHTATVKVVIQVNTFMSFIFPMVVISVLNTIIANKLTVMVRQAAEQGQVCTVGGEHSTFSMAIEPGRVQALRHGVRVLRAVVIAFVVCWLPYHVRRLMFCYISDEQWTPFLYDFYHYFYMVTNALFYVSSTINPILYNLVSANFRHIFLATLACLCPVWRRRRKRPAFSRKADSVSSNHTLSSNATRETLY
H9c2 TAG inh – inhibitors of triacylglycerol accumulation, primary screen, cell-based, uHTS, fluorescence, H9c2; H9c2 cells, Nile Red lipid (TAG) fluorescence; cells loaded with 200 µM oleic acid; inhibition, % at 12.5 µM; hit rate 0.66% among 230,000;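 active means pattern-corrected inhibition of lipid staining of at least 50% with the nuclear-stain viability signal not falling by more than 50%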;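 further: 0% = DMSO wells and 100% = triacsin C control wells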
MC4R antag cAMP – MC4R antagonists of cAMP signaling, primary screen, cell-based, TR-FRET, antagonist arm of biased-ligand search. Melanocortin receptor 4 (Homo sapiens), P32245. hit rate 0.48% among 360,000. MC4R-expressing cells, MTII-stimulated cAMP, LANCE TR-FRET. inhibition, % at 6.5 µM;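 active means inhibition above its plate's cutoff, the mean of tested wells on that plate plus 3 SD, cut at about 29% in these data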;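 further: 0% = Melanotan II alone and 100% = Melanotan II plus saturating MCL0020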
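System: U2OS cells stably expressing human melanocortin 4 receptor (MC4R). Reagent: Melanotan II challenge after compound preincubation. Doses: 6.5 µM. Times: 30-min compound, 1-h challenge, 1-h detection, room temperature. Measured by: TR-FRET with Eu-cAMP and labeled anti-cAMP, 671 nm. Replicates: singlicate.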
TbMetRS inhib – T. brucei MetRS inhibitors, primary screen, biochemical, luminescence | purified T. brucei MetRS, ATP depletion, Kinase-Glo luminescence | inhibition, % at 11.9 µM | hit rate 0.4% among 360,000 | AID 624268, 2012;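 active means inhibition above a per-plate cutoff of the control wells' mean inhibition plus 3 SD, cut at about 5.5% in these data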;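 further: 0% = DMSO wells median and 100% = median of wells with control inhibitor compound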
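Material: parasite MetRS enzyme / Replication: singlicate, one well per compound / Signal: luminescence of leftover ATP / Schedule: 2 h aminoacylation at 25 °C after 15 min preincubation / Medium: HEPES-MgCl2-KCl buffer plus DTT, spermine, BSA, pyrophosphatase / Doses: 11.9 µM single point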
MC4R barr agon – MC4R agonists recruiting beta-arrestin, primary screen, cell-based, luminescence, agonist arm of biased-ligand search; Melanocortin receptor 4 (Homo sapiens), P32245; U2OS MC4R beta-arrestin complementation; percent of melanotan II response, DMSO zero; activation, % at 8.9 µM; hit rate 0.98% among 360,000; AID 540308, 2011;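 active means activation above a per-plate cutoff, the mean activation of sample wells on that plate plus 3 SD, cut at about 8% in these data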
cAMP nonselect – nonselective cAMP signaling inhibitors, parental cells, counter-screen for MC4R biased antagonist project, cell-based, TR-FRET, U2OS, forskolin, triplicate; inhibition, % at 6.5 µM; AID 602193, 2012; LANCE TR-FRET; hit rate 26% among 1,600; shares compounds with MC4R antag cAMP;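 active means mean inhibition over triplicates above the low-control well mean plus 3 SD, set per campaign, cut at about 13% in these data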;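 further: signal is single emission at 671 nm which falls as cellular cAMP rises; 0% = forskolin-stimulated wells and 100% = buffer without forskolin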
MC4R antag conf – MC4R cAMP antagonists, retest, confirmation, cell-based, TR-FRET | inhibition, % at 6.5 µM | AID 602195, 2012 | hit rate 27% among 1,600 | shares compounds with MC4R antag cAMP | MC4R-expressing cells, MTII-stimulated cAMP; in the data active means inhibition above about 29%;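 further: 0% = agonist stimulated wells alone and 100% = agonist stimulated wells plus saturating reference antagonist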
An asterisk follows results filed as active; . = not tested or not shown; + = active, no number.

SMILES	aDG glyco up	NTR1 agonist	H9c2 TAG inh	MC4R antag cAMP	TbMetRS inhib	MC4R barr agon	cAMP nonselect	MC4R antag conf
CCCCc1ccc(N=N/C(C(=O)Nc2ccccc2OC)=C(/C)O)cc1	-1	1	.	-12	0	-1	.	.
COc1ccc(C(=O)/C=C/C(=O)N(CC(=O)NC2CCCCC2)Cc2ccc(F)cc2)c(O)c1	-1	.	15	29*	0	-4	6	12
OCC[C@@H]1C[C@H](O)[C@@H](O)[C@@]2(OCCCc3cc(Cl)ccc32)O1	0	.	.	.	-1	.	.	.
COc1ccccc1CN1C[C@@H]2C[C@@H](C3=Cc4cccc(OC)c4OC3)N3CCC[C@@]23C1=O	0	0	.	33*	2	0	4	0
Cc1cc(C)c(NC(=S)NC(=O)c2ccc(-c3ccccc3)cc2)c(C)c1	0	.	0	32*	1	-1	-12	-17
C=CCN(C(=O)CCc1ccccc1OC)c1nc(-c2ccc(S(C)(=O)=O)cc2)cs1	1	2	.	31*	1	1	0	-3
CC1Cc2ccccc2N1S(=O)(=O)c1cnc(Cl)c(Br)c1 (centres undefined)	0	10	2	30*	0	-2	22*	38*
COc1ccccc1CNC(=O)c1ccc(-c2ccccc2C(F)(F)F)o1	1	0	-20	11	0	-1	.	.
O=C(Nc1nc(=O)n(C(=O)C2CC2)s1)c1ccccc1	0	-1	.	30*	0	1	1	-2
CSCc1cc(C(=O)NCCN2CCOCC2)c(N)s1	0	.	.	.	0	.	.	.
COc1ccc(C(CC(=O)c2ccc(C)cc2)C(C#N)C#N)cc1OC (centres undefined)	0	0	.	30*	0	1	5	5
O=C(N[C@H](CO)c1ccccc1)[C@H]1O[C@@H](n2ccc(=O)[nH]c2=O)[C@H](O)[C@@H]1O	0	.	.	.	0	.	.	.
N#Cc1cc(-c2ccccc2)nnc1Oc1ccccc1	0	1	-23	-1	-2	0	.	.
CC1(C(=O)NCCC(F)(F)F)Cc2c(-c3ccccc3)ccnc2O1 (centres undefined)	0	.	13	1	0	0	.	.
NS(=O)(=O)c1ccc(NS(=O)(=O)c2ccc3c(c2)OCCO3)cc1	0	-1	.	30*	0	-1	-5	-10
COCCNC(=O)C(c1ccccc1F)N(C(=O)C(=O)NC1CCCC1)C1CCCCC1 (centres undefined)	0	1	11	29*	1	-1	-1	-5
CCc1nc2c(OCc3cccc(OC)c3)cccn2c1N(C)C(=O)c1ccc(OC)cc1	0	.	8	-2	0	-1	.	.
COc1ccccc1NS(=O)(=O)c1ccc2oc(SC3CCOC3=O)nc2c1 (centres undefined)	0	18	.	44*	0	-2	36*	67*
COc1ccccc1C(=O)Oc1ccccc1C(=O)Nc1ccccc1	0	1	8	19	0	1	.	.
COc1cccc2nc3c(C(=O)NCCN(C)C)cccc3cc12	0	.	116	-22	0	0	.	.
COc1ccc(CC(=O)Oc2ccc(C(C)(C)C)cc2)cc1S(=O)(=O)N1CCOCC1	0	2	-8	32*	0	-3	12	14
O=C(Nc1ccc(C(=O)O)cc1)Nc1cccc([N+](=O)[O-])c1	0	0	.	3	1	-3	.	.
O=C(COC(=O)CNC(=O)c1cccc(OC(F)F)c1)NCc1ccc2c(c1)OCO2	0	-1	-2	33*	0	-2	20*	40*
CN1CCC(Oc2ccccc2Sc2ccc(C(F)(F)F)cc2)CC1	0	2	.	33*	0	-3	1	31*
C/C(=N\Nc1ccc(S(=O)(=O)Nc2ccc(Cl)cc2)cc1[N+](=O)[O-])c1ccc(N2CCOCC2)cc1	0	5	.	-1	-1	1	.	.
SMILES	aDG glyco up	NTR1 agonist	H9c2 TAG inh	MC4R antag cAMP	TbMetRS inhib	MC4R barr agon	cAMP nonselect	MC4R antag conf
CC(=O)Nc1ccc(S(=O)(=O)N[C@@H](C)C(=O)OCC(=O)c2ccc(Br)s2)cc1	0	.	-4	34*	0	-2	33*	55*
COc1cccc(CNC(=O)[C@@H]2CCCN2C(=O)[C@H]2CCCCN2C(=O)c2ccccc2)c1	0	.	.	.	1	.	.	.
Nc1nc(=O)n(C2CCC(CO)O2)cc1F (centres undefined)	0	.	.	.	-1	.	.	.
O=[N+]([O-])c1cc(-c2nc(-c3ccncc3)no2)ccc1Cl	0	3	.	39*	-1	-1	18*	47*
O=C(Cn1nc(CNc2ccc(Cl)cc2)[n+]2c1CCCCC2)c1ccccc1	0	1	.	13	0	-1	.	.
Cc1ccc(C(=O)Nc2ccc(N3CCN(S(C)(=O)=O)CC3)cc2)cc1	0	1	.	1	-1	2	.	.
CCCC(=O)NC(NC(=S)Nc1ccc(N=Nc2ccccc2)cc1)C(Cl)(Cl)Cl (centres undefined)	2	18	.	29*	-1	-3	-1	16
Cc1ccc(CN(C)C(=O)COC(=O)CSc2ccc(C(N)=O)cc2[N+](=O)[O-])cc1	0	4	8	38*	0	-5	14*	35*
Cc1cc2c(cc1C)-n1nnnc1C(N1CCN(c3ccccc3F)CC1)C(=O)N2 (centres undefined)	0	.	.	.	-1	.	.	.
CCOC(=O)CSc1nnc(-c2ccc(S(=O)(=O)NCc3cccs3)cc2)o1	0	0	.	39*	-1	4	15*	42*
CCOc1c(O)ccc(C2NC(=O)NC(C)=C2C(=O)OC)c1[N+](=O)[O-] (centres undefined)	0	0	.	30*	0	-3	-4	-11
O=C1C=CC(=O)N1CCNc1ncc(C(F)(F)F)cc1Cl	-1	29	11	53*	0	-2	-5	24

Screens: PubChem, several laboratories
